We go through 5 compounds from ChEMBL document CHEMBL1156160, “The introduction of P4 substituted 1-methylcyclohexyl groups into Boceprevir: a change in direction in the search for a second generation HCV NS3 protease inhibitor” (Bioorg Med Chem Lett, 2010).

The structures appear in SMILES notation.

Data set [1] can be described thus: Inhibition of HCV NS4A tagged recombinant single chain NS3 protease after 15 mins. Also noted: species or system Hepacivirus hominis.
Data set [2] can be described thus: Selectivity for HCV NS3 protease over human neutrophil elastase. A digest of the protocol: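 Ratio of inhibitory activity against human neutrophil elastase to that against HCV protease (HNE/HCV), taken as selectivity. HCV activity was from a continuous protease assay using NS4A-tethered single-chain NS3 serine protease, giving Ki* as the equilibrium constant for reversible covalent binding of the electrophilic ketone to the active-site serine. Compounds were tested as P1-epimer diastereomer mixtures.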

Data set [3] concerns Hepatitis C virus. Description: Antiviral activity against HCV in human hepatoma cells assessed as inhibition of RNA replication by replicon assay. Type of data set: functional, Hepacivirus hominis. On the technique in general: A replicon is a self-replicating genome or part of one, used to study replication in cells.
The nature of data set [4]: Bioavailability in dog. It is filed as ADME, organism-based, Canis lupus familiaris. The conditions noted are these: in vivo.
The nature of data set [5]: AUC in monkey at 3 mg/kg, po. Also noted: dose 3 mg/kg, route oral. The conditions noted are these: rhesus monkey, plasma. It is filed as ADME, organism-based, Macaca mulatta.

As usually defined, the Ki is a measure of affinity in units of concentration, obtained from inhibition or displacement. Usually EC90 stands for the concentration needed for an effect of 90%. In general, bioavailability refers to dose-corrected exposure relative to a reference, in per cent. The AUC is concentration integrated over time. As to `CC(C)(C)NC(=O)N[C@H](C(=O)N1C[C@H]2[C@@H]([C@H]1C(=O)NC(CC1CCC1)C(=O)C(N)=O)C2(C)C)C(C)(C)C` (some centres not stated) [BOCEPREVIR], the Ki in data set [1] stood at 14 nM. Besides, the Ratio in data set [2] is 2200. Also, the EC90 in data set [3] is 350 nM. For the same compound, in data set [4], the bioavailability amounted to 34%. Besides, in data set [5], the AUC was determined as 0.12 µM·h.
On to `CC(C)(C)[C@H](NC(=O)NC1(CS(=O)(=O)Cc2ccco2)CCCCC1)C(=O)N1C[C@H]2[C@@H]([C@H]1C(=O)NC(CC1CC1)C(=O)C(N)=O)C2(C)C` (some centres not stated), for which the Ki in data set [1] came out at 4 nM. Also, the Ratio in data set [2] was 200. Besides, the EC90 in data set [3] came to 500 nM.
The like results for `CC(C)(C)[C@H](NC(=O)NC1(CS(=O)(=O)c2ccccn2)CCCCC1)C(=O)N1C[C@H]2[C@@H]([C@H]1C(=O)NC(CC1CCC1)C(=O)C(N)=O)C2(C)C` (some centres not stated) were, in that order, 10 nM, 1570 and 300 nM.
The like results for `CCC(c1ccccc1)C1(NC(=O)N[C@H](C(=O)N2C[C@H]3[C@@H]([C@H]2C(=O)NC(CC2CC2)C(=O)C(N)=O)C3(C)C)C(C)(C)C)CCCCC1` (some centres not stated) were, in that order, 20 nM, 1500 and 400 nM.
The like results for `CC(C)(C)[C@H](NC(=O)NC1(Cc2cccnc2)CCCCC1)C(=O)N1C[C@H]2[C@@H]([C@H]1C(=O)NC(CC1CC1)C(=O)C(N)=O)C2(C)C` (some centres not stated) were, in that order, 25 nM, 200 and 400 nM.
